The record followed here is ChEMBL document CHEMBL4665831, “Ultrapotent Inhibitor of Clostridioides difficile Growth, Which Suppresses Recurrence In Vivo” (J Med Chem, 2020).

Series [1] concerns Clostridioides difficile. Description: Antimicrobial activity against Clostridioides difficile NR-13432 isolate 6 assessed as reduction in microbial growth after 48 hrs by broth microdilution method. The format is functional. The gist of the method:
(§1)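 Broth microdilution: a 0.5 McFarland suspension was diluted in brain heart infusion supplemented (BHIS) broth to ~5 × 10^5 CFU/mL. Agents were serially diluted and plates incubated anaerobically at 37°C for 48 h.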

The test system of series [2] is Clostridioides difficile. Briefly: Antimicrobial activity against Clostridioides difficile NR-13435 isolate 9 assessed as reduction in microbial growth after 48 hrs by broth microdilution method. The series is classed as functional. The gist of the method:
as §1

Series [3] concerns Clostridioides difficile. Briefly: Antimicrobial activity against Clostridioides difficile NR-32883 P2 assessed as reduction in microbial growth after 48 hrs by broth microdilution method. The series is classed as functional. The gist of the method:
as §1
On the technique in general: Broth dilution looks for growth in wells or tubes with falling amounts of substance.

The test system of series [4] is Escherichia coli. Description: Antimicrobial activity against Escherichia coli JW55031 harboring TolC mutant assessed as reduction in microbial growth after 48 hrs by CLSI based broth microdilution method. The format is functional. In outline:
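CLSI broth microdilution: strains were grown aerobically overnight on tryptone soy agar at 37°C. A 0.5 McFarland suspension was diluted to ~5 × 10^5 CFU/mL in cation-adjusted Mueller-Hinton broth (E. coli) or tryptone soy broth (enterococci), and agents were serially diluted.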

The test system of series [5] is Clostridioides difficile. Description: Potency index, ratio of vancomycin MIC to test compound MIC for antibacterial activity against Clostridioides difficile NR-13432 isolate 6. The series is classed as functional.
Series [6] has as its system Clostridioides difficile. Briefly: Potency index, ratio of vancomycin MIC to test compound MIC for antibacterial activity against Clostridioides difficile ATCC 43255. The format is functional.
The subject of series [7] is Lactobacillus gasseri. Description: Antibacterial activity against Lactobacillus gasseri HM-400 assessed as reduction in microbial growth after 48 hrs by broth microdilution method. In outline: (§2)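 Gut commensal MICs by broth microdilution: a 0.5 McFarland suspension was diluted to ~5 × 10^5 CFU/mL in BHIS broth (Bacteroides) or MRS broth (Lactobacillus). Agents were serially diluted and incubated 48 h at 37°C. MIC was read by visual inspection of growth.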

In series [8] the test system is Bacteroides fragilis. Description: Antibacterial activity against Bacteroides fragilis HM-711 assessed as reduction in microbial growth after 48 hrs by broth microdilution method. The series is classed as organism-based. The gist of the method:
as §2

For series [9], the system named is Bacteroides fragilis. Description: Antibacterial activity against Bacteroides fragilis HM-709 assessed as reduction in microbial growth after 48 hrs by broth microdilution method. The series is classed as organism-based. In outline: as §2
Series [10] deals with Clostridioides difficile. Description: Antibacterial activity against Clostridioides difficile ATCC 43255 infected in CDI mouse model assessed as survival rate at 50 mg/kg, po for 5 days relative to control. The format is functional. The following applies: ATCC 43255, po, 120 h, time 5 day.
The nature of series [11]: Selectivity ratio of MIC for antibacterial activity against Bacteroides fragilis HM-711 to antibacterial activity against Clostridioides difficile NR-13432 isolate 6. The series is classed as ADME.
A short description of series [12]: Selectivity ratio of MIC for antibacterial activity against Bacteroides fragilis HM-711 to antibacterial activity against Clostridioides difficile NR-32895 P19. The series is classed as ADME.
A short description of series [13]: Selectivity ratio of MIC for antibacterial activity against Bacteroides dorei HM-719 to antibacterial activity against Clostridioides difficile NR-32895 P19. The format is ADME.

As for `O=C(Nc1nnc(-c2cc(Cl)cc(Cl)c2)o1)c1ccc(SC(F)(F)F)cc1`, the MIC is 0.07 µM in series [1]; 0.007 µM in [2]; 0.02 µM in [3]; 9.2 µM in series [4]; 36.8 µM in series [7]; 4.6 µM in series [8]. Moreover, the MIC in series [9] worked out at 2.3 µM. The Ratio in series [5] and in [6] was 2.5 in each case. For the same compound, the survival at 50 mg/kg in series [10] was 66.7%. Further, the Selectivity ratio in [11], in series [12] and in [13] was 100 each time.
